According to ChEMBL document CHEMBL4219104, “Bicyclo((aryl)methyl)benzamides as inhibitors of GlyT1” (Bioorg Med Chem Lett, 2018):
In brackets after ≈: the same amount, converted by molar mass.

What was measured:
[1] = Octanol-water partition coefficient, log D of the compound at pH 7.4; format: physicochemical
Method in brief: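 logD determined empirically as ratio of compound partitioned between octanol and water at pH 7.4.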

[2] = Equilibrium solubility of the compound in phosphate buffer at pH 7.4 by UV-HPLC analysis; format: physicochemical
Method in brief: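 Equilibrium solubility determined at pH 7.4.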

[3] = Cmax in Sprague-Dawley rat at 9 umol/kg, po; format: ADME, organism-based; design: dose 9 umol/kg, route oral; details: in vivo
[4] = Volume of distribution at steady state in Sprague-Dawley rat at 3 umol/kg, iv; format: ADME, organism-based; details: in vivo, read-out: Vdss
[5] = Ratio of drug level in brain to plasma in sc dosed CD-1 mouse; format: ADME, organism-based; details: read-out: BPR
Method in brief: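 CD-1 mice dosed subcutaneously; brain and plasma levels compared as brain-to-plasma ratio.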

[6] = Oral bioavailability in Sprague-Dawley rat at 9 umol/kg; format: ADME, organism-based; details: in vivo
[7] = Ratio of drug level in brain to plasma in Sprague-Dawley rat at 3 umol/kg, iv; format: ADME; details: read-out: BPR
[8] = Tmax in Sprague-Dawley rat at 9 umol/kg, po; format: ADME, organism-based; details: in vivo

Structure (SMILES) | logD [1] | solubility thermodynamic [2] | further results
CCN1C2CCC1(C(NC(=O)c1c(C)cccc1C)c1ccccc1)CC2 (stereo not given) | 2.1 | – | –
CN1CC2CCC1([C@H](NC(=O)c1cccc(Cl)c1Cl)c1ccccc1)CC2 | 2.2 | 493 µM (≈ 199 µg/mL) | –
CN1CC2CCC1(C(NC(=O)c1cccc(C(F)(F)F)c1Cl)c1ccccc1)CC2 (racemic) | 2.7 | – | –
CN1CC2CCC1(C(NC(=O)c1cccc(C(F)(F)F)c1Cl)c1cccnc1)CC2 (racemic) | 2.3 | – | –
Cc1ccnc(C)c1C(=O)N[C@H](c1ccccc1)C12CCC(CC1)CN2C | 0.8 | 373 µM (≈ 136 µg/mL) | –
Cc1ccc(C(NC(=O)c2c(C)cccc2C)C23CCC(CC2)CN3C)o1 (stereo not given) | 1.5 | – | –
Cc1cccc(C)c1C(=O)NC(c1ccccc1)C12CCC(CC1)N2C1CC1 (stereo not given) | 1.1 | – | –
CCN1CC2CC1(C(NC(=O)c1c(C)cccc1C)c1ccccc1)C2 (stereo not given) | 1.1 | – | –
CN1CC2CCC1(C(NC(=O)c1cccc(C(F)(F)F)c1Cl)c1cccc(Br)c1)CC2 (racemic) | 3.3 | – | –
CN1CC2CCC1([C@H](NC(=O)c1ccncc1Br)c1ccccc1)CC2 | – | > 500 µM | –
Cc1cccc(C)c1C(=O)NC(c1ccccc1)C12CC(CN1)C2 (stereo not given) | 0.8 | – | –
Cc1cccc(C)c1C(=O)NC(c1ccccc1)C12CCC(CC1)N2C(C)C (stereo not given) | 1.9 | – | –
CSc1ncccc1C(=O)N[C@H](c1ccccc1)C12CCC(CC1)CN2C | 1.3 | > 500 µM | –
Cc1cccc(C)c1C(=O)NC(c1ccccc1)C12CCC(CC1)CN2 (stereo not given) | 1.3 | – | –
CN1CC2CCC1([C@H](NC(=O)c1ccnc(Cl)c1Cl)c1ccccc1)CC2 | 2.2 | 498 µM (≈ 201 µg/mL) | –
Cc1ccccc1C(NC(=O)c1cccc(C(F)(F)F)c1Cl)C12CCC(CC1)CN2C (racemic) | 3 | – | –
COc1ccc(C(NC(=O)c2cccc(C(F)(F)F)c2Cl)C23CCC(CC2)CN3C)cc1 (racemic) | 2.7 | – | –
Cc1cccc(C)c1C(=O)N[C@H](c1ccccc1)C12CCC(CC1)CN2C | 1.9 | 414 µM (≈ 150 µg/mL) | Cmax [3]: 2450 nM; Vd [4]: 1.8 L/kg; Kp [5]: 0.4; bioavailability [6]: 105%; Kp [7]: 0.2; Tmax [8]: 1 h
CN1CC2CCC1(C(NC(=O)c1cccc(C(F)(F)F)c1Cl)c1ccccn1)CC2 (racemic) | 1.6 | – | –
Cc1cccc(C)c1C(=O)NC(c1ccncc1)C12CCC(CC1)N2 (stereo not given) | 0.9 | – | –

Structure (SMILES) | logD [1] | solubility thermodynamic [2] | further results
CN1CC2CCC1(C(NC(=O)c1cccc(C(F)(F)F)c1Cl)c1ccco1)CC2 (racemic) | 2 | – | –
Cc1cccc(C(NC(=O)c2cccc(C(F)(F)F)c2Cl)C23CCC(CC2)CN3C)c1 (racemic) | 3 | – | –
CN1CC2CCC1([C@H](NC(=O)c1ccnc(C(F)(F)F)c1F)c1ccccc1)CC2 | 2.4 | > 500 µM | –
Cc1cccc(C)c1C(=O)NC(c1ccccc1)C12CCC(CC1)N2C (stereo not given) | 1.9 | – | –
CN1CC2CCC1([C@H](NC(=O)c1c(Cl)ccnc1Cl)c1ccccc1)CC2 | 1.1 | > 500 µM | –
CN1CC2CCC1([C@H](NC(=O)c1c(Cl)cncc1Cl)c1ccccc1)CC2 | 1.4 | 481 µM (≈ 194 µg/mL) | –
Cc1cccc(C)c1C(=O)NC(c1ccccc1)C12CCC(CC1)N2 (stereo not given) | 1.4 | – | –
CN1CCCC[C@H]1[C@@H](NC(=O)c1cccc(C(F)(F)F)c1Cl)c1ccccc1 | 2.9 | 124 µM (≈ 50.9 µg/mL) | –
CN1CC2CCC1([C@@H](NC(=O)c1cccc(C(F)(F)F)c1Cl)c1ccccc1)CC2 | 2.7 | > 500 µM | –
COc1cccc(OC)c1C(=O)N[C@H](c1ccccc1)C12CCC(CC1)CN2C | 0.7 | 495 µM (≈ 195 µg/mL) | –
COc1cncc(Cl)c1C(=O)N[C@H](c1ccccc1)C12CCC(CC1)CN2C | 1 | > 500 µM | –
CN1CC2CCC1([C@H](NC(=O)c1cccc(C(F)(F)F)c1Cl)c1ccccc1)CC2 | 2.7 | > 482 µM | –
CN1CC2CCC1(C(NC(=O)c1cccc(C(F)(F)F)c1Cl)c1ccncc1)CC2 (racemic) | 2.4 | – | –
CN1CC2CCC1([C@H](NC(=O)c1c(Cl)cccc1Cl)c1ccccc1)CC2 | 1.9 | > 500 µM | –
Cc1cccc(C)c1C(=O)NC(c1ccc(S(=O)(=O)CC2CC2)cc1)C12CCC(CC1)CN2C (stereo not given) | 2 | – | –
Cc1cccc(C)c1C(=O)NC(c1ccccc1)C12CC(CN1C)C2 (stereo not given) | 1.1 | – | –
Cc1cccc(C)c1C(=O)NC(c1ccncc1)C12CCC(CC1)CN2C (stereo not given) | 1.4 | – | –
Cc1cccc(C)c1C(=O)NC(c1cccc(-c2cnn(C)c2)c1)C12CCC(CC1)CN2C (stereo not given) | 2.1 | – | –
CN1CC2CCC1([C@H](NC(=O)c1c(N)cccc1Cl)c1ccccc1)CC2 | 1.3 | 462 µM (≈ 177 µg/mL) | –
